# Source: PubChem
# Yeast life ext = yeast lifespan extension. 130,000 tested, 0.68% active. inhibition of the nicotinamide effect, % at 10 µM. AID 775. S. cerevisiae growth with nicotinamide, OD615; deaD strain in restrictive glucose medium;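 active = inhibition above a set limit, placed 3 SD over the median of all compounds, cut at about 26% in these data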
#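 System: DeaD-strain S. cerevisiae / Buffer or medium: CSMM-D, restrictive glucose (dextrose) synthetic minimal medium / Probe or stimulus: nicotinamide, 1.5 mM, co-present with compound / Compound: one concentration, 10 µM, DMSO 0.25% / Incubation: 48 h compound exposure at 30 °C, humidified / Technique: optical density (absorbance) at 615 nm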
# RAM network inh = yeast RAM network inhibition; 190,000 tested, 1.8% active; AID 868; S. cerevisiae dse1pr::URA3 reporter, 5-FOA growth OD615, 2 d; analog-sensitive cbk1-as2 kinase mutant strain; inhibition, % at 50 µM;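 active = inhibition above a set limit, 3 SD over mean compound inhibition, cut at about 8.4% in these data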;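 note: inhibition rescues growth on 5-FOA so higher OD means more RAM inhibition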
# MT stabilizer = microtubule stabilization, imaging screen; % tubulin-high responders, % at 10 µM; 200,000 tested, 0.83% active; HeLa tubulin immunostaining HCS, 24 h; share of cells brighter than vehicle mean+2SD; AID 2205;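 active = plate Z-score above 3 for both tubulin-high and condensed-nucleus cell shares, with cell loss under 80%, at 10 µM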;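 note: anti alpha tubulin signal scored within the nucleus-defined area of each cell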
# Yeast growth inh = chemicals that inhibit yeast BB579 growth in restrictive medium (lifespan-shortening candidates); S. cerevisiae BB579 growth, OD615, 48 h; inhibition, % at 10 µM; AID 804; 140,000 tested, 0.51% active;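 active = inhibition above a set limit, 3 SD over the mean compound inhibition, cut at about 44% in these data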
#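 Detection: OD615 turbidity measurement; Material: Saccharomyces cerevisiae DeaD strain BB579, replicative lifespan model yeast; Timing: 48 h exposure, 30 °C; Doses: single 10 µM dose; Medium: CSMM-D restrictive synthetic medium containing dextrose (glucose); Controls: amphotericin B at 10 µg/mL as positive control.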
# HMGR II inh = blocks class II HMG-CoA reductase of Enterococcus faecalis. 190,000 tested, 0.41% active. inhibition, % at 10 µM. purified E. faecalis HMGR, NADPH absorbance 340 nm kinetic;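 active = inhibition above a set limit, the median over all tested compounds plus 3 SD, cut at about 9.5% in these data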;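 note: enzyme runs in reverse so mevalonate oxidation gives rising NADPH absorbance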
# b-catenin transl = alters nuclear translocation of beta-catenin in HeLa cells. immunofluorescence imaging. nuclear translocation activity, % at 5 µM. 190,000 tested, 0.3% active. AID 1665;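 active = nuclear translocation activity above 50% at 5 µM, with a well cell count of 50 or more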;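 note: per-cell ratio of nuclear to cytoplasmic median beta-catenin stain intensity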
#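 Test system: human HeLa cells, native beta-catenin. Compound dosing: 5 µM primary single dose, 0.1% DMSO, 0.02–20 µM confirmation series. Incubation: compound exposure 24 h at 37°C. Detection: beta-catenin immunostaining with DAPI counterstain, 20x imaging, 6 fields/well. Read-out basis: Nuclear/cytoplasmic beta-catenin signal ratio, % activation.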
# Hits are given with their value; n = inactive; x = not tested or not shown. In the library only some 3.5% were active in any assay of this set; here they are far more common.
SMILES,Yeast life ext,RAM network inh,MT stabilizer,Yeast growth inh,HMGR II inh,b-catenin transl
O=C(CN1CCCCCC1)N/N=C/c1cccc(Cl)c1Cl,n,n,n,n,n,n
O=C(c1ccccc1)n1nc(-c2ccccc2)nc1NCc1ccco1,n,10,n,n,n,x
OCCN(CCO)CC(O)COc1ccc(Br)cc1 (stereo not drawn),x,x,x,x,x,n
CC(C)(C)c1ccc(NC(=O)COC(=O)c2ccc([N+](=O)[O-])s2)cc1,n,n,n,100,n,n
O=C(OCc1ccc(F)cc1)c1ccc2c(c1)-c1ccccc1C2=O,n,11,n,n,n,n
CCOc1ccc(CN2CCN(Cc3nc4c(s3)CCCC4)CC2CCO)cc1 (stereo not drawn),x,n,n,x,n,n
COc1ccc(C(C)NC(=O)c2ccccc2)cc1 (stereo not drawn),83.7,n,n,n,n,n
COc1cc(OC)cc(C(=O)N/N=C/c2ccc(OC)c(COc3ccc(F)cc3)c2)c1,n,n,n,n,n,213
NC(=O)COC(=O)/C=C/c1cccc(Br)c1,x,n,n,x,n,n
CN(C)c1ccc(-n2cccc2/C=C/[N+](=O)[O-])cc1,x,n,n,x,n,n
O=[N+]([O-])c1ccccc1-c1cc(-c2cc(Cl)ccc2O)n[nH]1,n,n,n,96,n,n
CCOC(=O)N1CCN(C(=O)CSc2ccc(-c3cccnc3)nn2)CC1,x,n,n,x,10.3,n
O=C(c1ccco1)N(Cc1ccccc1)c1cccc([N+](=O)[O-])c1,x,n,n,x,n,n
CCCCNC(=O)N1c2ccccc2CC1C (stereo not drawn),x,n,n,x,n,n
CCc1nc(SCC(=O)c2ccc3c(c2)OCCO3)c2ccccc2n1,147,n,n,n,n,n
CN(C)C(=O)C12CCC(C)(C(=O)C1Br)C2(C)C (stereo not drawn),x,x,x,x,x,n
CCOC(=O)C1=C(C)NC2=C(C(=O)OC2)C1c1ccccc1 (stereo not drawn),x,n,n,x,n,81
CCN(CC)S(=O)(=O)c1cc(NC(=O)C(C)OC(=O)c2[nH]c(C)c(C(C)=O)c2C)ccc1C (stereo not drawn),n,n,n,n,n,n
CCOC(=O)N1CCN(S(=O)(=O)c2ccc(F)c(C(=O)Nc3cccc(C)c3C)c2)CC1,45,n,n,n,n,n
CCN(C(=O)CSc1nc2ccccc2c(=O)n1-c1ccc(C)cc1)C1CCS(=O)(=O)C1 (stereo not drawn),x,n,n,x,n,n
CCOC(=O)CN(C(=O)CSc1nnc(-c2cccc(OC)c2)o1)c1ccc(F)cc1,n,n,n,n,n,n
O=C(Nc1cc(Sc2ccccn2)cc([N+](=O)[O-])c1)c1ccc(Cl)cc1,n,n,n,n,n,x
COc1cccc(C2CC(c3ccc(NS(C)(=O)=O)cc3)=NN2C(=O)c2ccccc2)c1OC (stereo not drawn),x,n,n,x,n,n
CCC(=Nc1ccc(Cc2ccncc2)cc1)c1c(O)n(C)c(=O)n(C)c1=O,27,n,n,n,n,n
Cc1sc(-n2c(C)cc(/C=C3\SC(=S)NC3=O)c2C)c(C#N)c1C,n,n,n,n,11.5,79.7
SMILES,Yeast life ext,RAM network inh,MT stabilizer,Yeast growth inh,HMGR II inh,b-catenin transl
N#CC1=C(SCC(=O)Nc2nccs2)NC(=O)CC1c1ccccc1 (stereo not drawn),n,n,40,n,n,x
Cn1/c(=N\NC(=O)c2ccccc2Cl)sc2ccccc21,x,n,n,x,n,n
Cc1ccc(N=Cc2cccc(O)c2O)c(C)c1,n,n,n,96.9,n,n
COC(=O)c1ccc(C(=O)OC)c(NC(=O)CSCc2ccccc2Br)c1,n,11,n,n,n,n
COc1ccc(CNc2nc3c(c(=O)n(Cc4ccc(Br)cc4)c(=O)n3C)n2C)cc1,n,8.8,n,n,n,n
COc1ccc(-c2csc(C)n2)cc1,x,n,n,n,9.8,n
CCc1ccc(NC(=O)C2(c3ccccc3)CC2(Cl)Cl)cc1 (stereo not drawn),n,8.5,n,n,x,n
COc1ccc(C(=O)CCC(=O)Nc2cccnc2)cc1,x,n,n,x,n,n
CCOc1ccc(C(=O)c2cc([N+](=O)[O-])ccc2N2CCOCC2)cc1,n,n,15,n,n,n
O=C1c2nc3cc(-c4ccco4)[nH]n3c(=O)c2CN1C1CCCCC1,x,x,x,x,x,n
CCOc1cc(C2NC(=S)NC(C)=C2C(=O)Nc2ccc(OC)cc2)ccc1O (stereo not drawn),n,n,n,n,n,n
